Source: PubChem BioAssay (several laboratories)
NF-kB expr up: activators of NF-kB expression in neurons, primary screen, cell-based, HTS. AID 1239, 2008. 190,000 tested, 1.6% active. human neuronal cells, NF-kB reporter expression; active compounds read high. fold change at 12.5 µM; in the data active = fold change above about 3.3
STAT3 inh-1: IL-6 driven STAT3 reporter inhibitors, primary screen, U3A cells, luciferase, luminescence, MLSCN library; IL-6 STAT3-luciferase reporter; host cell line lacks STAT1; inhibition, % at 5.5 µM; 190,000 tested, 0.89% active;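 active = inhibition above the mean inhibition across all screened compounds plus 3 SD, cut at about 44% in these data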;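 also: 0% = DMSO only wells and 100% = 100 µM nifuroxazide control wells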
STAT1 blocker: STAT1 signaling inhibitors, primary screen, cell-based, HTS, luciferase reporter; 200,000 tested, 0.35% active; AID 920, 2007; NIH 3T3 STAT1-luciferase reporter, IFN-gamma, luminescence; inhibition, % at 5.5 µM;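 active = inhibition above a set limit, the mean inhibition across all tested compounds plus 3 SD, cut at about 34% in these data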;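 also: 0% = IFN-gamma with DMSO and 100% = IFN-gamma with 300 µM nifuroxazide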
STAT1 act: STAT1 signaling activators, primary screen, cell-based, HTS, luciferase reporter | AID 932, 2007 | activation (% of control), % at 5.5 µM | 200,000 tested, 2.6% active | NIH 3T3 STAT1-luciferase reporter, IFN-gamma, luminescence; 100% = IFN-gamma alone, no compound;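 active = activation above the screen-wide mean activation plus 3 SD, cut at about 130% in these data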;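 also: raw ratio to IFN-gamma control signal so 100% means no change and 0% no light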
APP 5'UTR act: activators of APP 5'UTR luciferase reporter, primary screen, SH-SY5Y cells. SH-SY5Y APP 5'UTR luciferase reporter, luminescence; zero percent = DMSO vehicle wells. activation, % at 2 µM. 190,000 tested, 1% active;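 active = activation above a set limit, based on mean plus 3 SD of controls, cut at about 140% in these data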
STAT3 act: IL-6 driven STAT3 reporter potentiators, primary screen, U3A cells, luciferase, luminescence, MLSCN library; IL-6 STAT3-luciferase reporter; 100% = signal with IL-6 EC80 alone; activation (% of control), % at 5.6 µM; 190,000 tested, 0.91% active; AID 871, 2007;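 active = activation above the screen-wide mean of compound activation plus 3 SD, cut at about 130% in these data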;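 also: 0% = background luminescence of wells with medium and substrate only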
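Detection: reporter luminescence signal / Assay system: STAT1-lacking human U3A cells, STAT3 luciferase reporter / Incubation: compound pre-incubation 1 h before IL-6, then 6 h stimulation at 37 °C / Control set: IL-6-only high control / Read-out: % activation relative to IL-6 control / Probe or stimulus: Interleukin-6, 33 ng/mL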
STAT3 inh-2: STAT3 reporter inhibitors, retest of hits, confirmation, U3A cells, luciferase, luminescence | IL-6 STAT3 luciferase reporter; cell line lacks STAT1 | inhibition, % at 5.7 µM | shares compounds with STAT3 inh-1 | 1,200 tested, 45% active;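 active = inhibition above the hit cutoff computed for the primary STAT3 screen, cut at about 44% in these data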;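 also: 0% = IL-6 plus DMSO and 100% = IL-6 plus nifuroxazide control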
NFkB inh 2: NF-kB reporter inhibitors in human cells, confirmation, counter-screen for STAT3 inhibitor project, cell-based, HEK293T, luciferase, TNF-alpha stimulus; inhibition, % at 5.7 µM; TNF-alpha induced; shares compounds with STAT3 inh-1; 1,200 tested, 36% active;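 active = inhibition above the mean of solvent-only control wells plus 3 SD, cutoff set per campaign, cut at about 13% in these data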;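 also: 0% = TNF-alpha with DMSO and 100% = TNF-alpha with MG high control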
STAT1 inh STAT3c: STAT1 reporter inhibitors, IFN-gamma induced, confirmation, counter-screen for STAT3 inhibitor project, cell-based, NIH 3T3, luciferase luminescence | shares compounds with STAT3 inh-1 | NIH 3T3 STAT1-luciferase reporter | inhibition, % at 5.7 µM | 1,200 tested, 27% active;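 active = inhibition above the mean plus 3 SD of solvent-only control wells, limit set per screening run, cut at about 16% in these data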;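 also: 0% = DMSO with IFN-gamma and 100% = nifuroxazide control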
* marks the source's active call; other numbers are inactive results. This is a sample that favours compounds with a hit; in the whole collection about 4.9% have one here.

How did c1ccc(Cc2ccc(OCCn3cncn3)cc2)cc1 do in these assays?
NF-kB expr up: 0.85; STAT3 inh-1: 12.9; STAT1 blocker: -5.2; STAT1 act: 104.8; APP 5'UTR act: 1.4; STAT3 act: 92.8

Results for O=C(NC(=S)NCC1CCCO1)c1ccc(Cl)cc1 (stereo unspecified) ?
NF-kB expr up: 1.05; STAT3 inh-1: -1.2; STAT1 blocker: -21.9; STAT1 act: 119.5; APP 5'UTR act: 12.2; STAT3 act: 101.3

What do the screens show for `O=C(N/N=C/c1ccc(OC(F)F)cc1OC(F)F)c1cccc(S(=O)(=O)N2CCOCC2)c1`?
NF-kB expr up: 1.05; STAT3 inh-1: 10.1; STAT1 blocker: 18.3; STAT1 act: 82.0; APP 5'UTR act: -2.3; STAT3 act: 97.9

How did COc1ccc(-c2nn3c(-c4ccccc4)nnc3s2)cc1 do in these assays?
NF-kB expr up: 1.05; STAT3 inh-1: 3.7; STAT1 blocker: -7.7; STAT1 act: 107.0; APP 5'UTR act: 8.3; STAT3 act: 104.5

How did CC(C)(C)c1ccc(C(CC(=O)O)NC(=O)Cc2ccc(F)cc2)cc1 (stereo unspecified) do in these assays?
NF-kB expr up: 1.23; STAT3 inh-1: 0.5; STAT1 blocker: -0.4; STAT1 act: 98.7; APP 5'UTR act: 12.0; STAT3 act: 109.6

What do the screens show for `O=C(c1cc2c(=O)n3ccccc3nc2s1)N1CCOCC1`?
NF-kB expr up: 2.01; STAT3 inh-1: -4.1; STAT1 blocker: -35.9; STAT1 act: 131.2*; APP 5'UTR act: 45.3; STAT3 act: 107.2

Results for O=S(=O)(c1cccs1)N1CCN(CC(O)COc2cc(Cl)ccc2Cl)CC1 (stereo unspecified) ?
NF-kB expr up: 0.59; STAT3 inh-1: 53.5*; STAT1 blocker: 20.9; STAT1 act: 80.9; APP 5'UTR act: 2.5; STAT3 act: 56.6; STAT3 inh-2: 35.4; NFkB inh 2: 15.0*; STAT1 inh STAT3c: 17.2*

Results for COc1ccc(C(=O)Nc2ccc3c(c2)OCCO3)cc1 ?
NF-kB expr up: 6.04*; STAT3 inh-1: 65.9*; STAT1 blocker: 9.1; STAT1 act: 91.6; APP 5'UTR act: 155.6*; STAT3 act: 48.3; STAT3 inh-2: 11.6; NFkB inh 2: -19.4; STAT1 inh STAT3c: -89.9

How did O=C(Nc1nncs1)c1cc2c(s1)CCC2 do in these assays?
NF-kB expr up: 1.13; STAT3 inh-1: -3.7; STAT1 blocker: -29.4; STAT1 act: 126.7; APP 5'UTR act: 39.9; STAT3 act: 105.0

How did O/C(=C\c1ccc2ccccc2n1)c1ccc(O)cc1O do in these assays?
NF-kB expr up: 8.14*; STAT3 inh-1: 60.9*; STAT1 blocker: 4.1; STAT1 act: 96.3; APP 5'UTR act: 157.6*; STAT3 act: 52.2; STAT3 inh-2: 28.5; NFkB inh 2: -20.8; STAT1 inh STAT3c: -87.9

Results for Cc1cc(Cl)c(S(=O)(=O)N2CCN(c3ccc(F)cc3)CC2)cc1OCC(N)=O ?
NF-kB expr up: 1.03; STAT3 inh-1: 45.0*; STAT1 blocker: 4.2; STAT1 act: 96.1; APP 5'UTR act: -8.9; STAT3 act: 64.5; STAT3 inh-2: 33.5; NFkB inh 2: 5.8; STAT1 inh STAT3c: 1.2

Results for CCN(CC)c1ccc(NC(=O)CN2C(=O)CSc3ncccc32)c(C)c1 ?
NF-kB expr up: 0.82; STAT3 inh-1: 69.7*; STAT1 blocker: 23.1; STAT1 act: 79.1; APP 5'UTR act: 8.4; STAT3 act: 46.8; STAT3 inh-2: 55.6*; NFkB inh 2: 12.4; STAT1 inh STAT3c: 13.5

What do the screens show for `Cc1ccc(Nc2nc(-c3cccs3)cs2)nc1`?
NF-kB expr up: 4.91*; STAT3 inh-1: 80.0*; STAT1 blocker: 64.4*; STAT1 act: 40.5; APP 5'UTR act: 172.3*; STAT3 act: 33.0

Results for CCCS(=O)(=O)N1CCN(Cc2c[nH]c3ccccc23)CC1 ?
NF-kB expr up: 1.11; STAT3 inh-1: -25.0; STAT1 blocker: 10.0; STAT1 act: 89.2; APP 5'UTR act: 32.3; STAT3 act: 124.4

Results for Cc1ccc(/C=N/NC(=O)c2cc(C3CC3)nc3ccccc23)o1 ?
NF-kB expr up: 1.01; STAT3 inh-1: -1.1; STAT1 blocker: 1.7; STAT1 act: 98.5; APP 5'UTR act: -28.4; STAT3 act: 100.1

How did O=C(NCCc1ccccc1)C(=O)Nc1ccc2c(c1)OCCO2 do in these assays?
NF-kB expr up: 2.13; STAT3 inh-1: 3.1; STAT1 blocker: -18.2; STAT1 act: 114.6; APP 5'UTR act: 37.8; STAT3 act: 102.9

Results for O=C(Nc1ccc(N2CCOCC2)cc1)c1cn2ccccc2n1 ?
NF-kB expr up: 2.14; STAT3 inh-1: 76.4*; STAT1 blocker: 28.0; STAT1 act: 74.5; APP 5'UTR act: 108.0; STAT3 act: 39.4; STAT3 inh-2: 37.2; NFkB inh 2: -4.0; STAT1 inh STAT3c: -25.5

Results for COC(=O)CNc1nc(Cl)nc(Nc2ccc(Cl)cc2)n1 ?
NF-kB expr up: 1.01; STAT3 inh-1: 2.7; STAT1 blocker: -12.3; STAT1 act: 110.0; APP 5'UTR act: 10.6; STAT3 act: 98.9

Results for CCN1CCCC1CNC(=O)c1cc2c(-c3cccc(OC)c3)nn(C)c2s1 (stereo unspecified) ?
NF-kB expr up: 0.83; STAT3 inh-1: 8.5; STAT1 blocker: 18.4; STAT1 act: 81.5; APP 5'UTR act: 5.6; STAT3 act: 96.5

How did O=C(C1CC1)N1CCC(c2nc(-c3ccc(S(=O)(=O)NCC4CCCO4)cc3)no2)CC1 (stereo unspecified) do in these assays?
NF-kB expr up: 0.73; STAT3 inh-1: 50.6*; STAT1 blocker: 22.9; STAT1 act: 78.9; APP 5'UTR act: 10.1; STAT3 act: 57.9; STAT3 inh-2: 55.5*; NFkB inh 2: 14.6*; STAT1 inh STAT3c: 14.8
